Activity calls are given as the source filed them. The calls are words filed in the database; no cut-off is given here.
Columns and labels:
[1] = biological target: T1, Xanthine dehydrogenase/oxidase (Homo sapiens, UniProt P47989); experiment: Inhibition of xanthine oxidase (unknown origin) assessed as conversion of xanthine to uric acid under aerobic condition at 0.5 mM after 1 hr; conditions: 500 µM
Procedure, shortened: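 Oxidized-form incubation: xanthine oxidase (50 µL of 1.2 µM) was incubated aerobically for 1.0 h with 1.0 mL of a 5 × 10⁻⁴ M compound solution and EDTA in Tris-HCl buffer, total 2.75 mL. Xanthine was then added, and the initial rate of uric acid formation was read at 295 nm against controls without compound.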

[2] = biological target: T1, Xanthine dehydrogenase/oxidase; experiment: Inhibition of xanthine oxidase (unknown origin) assessed as conversion of xanthine to uric acid under anaerobic condition at 5 X 10^-4 M after 1 hr; conditions: 500 µM
Procedure, shortened: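 Reduced-form incubation: xanthine oxidase (50 µL of 1.2 µM), 1.0 mL of a 5 × 10⁻⁴ M compound solution and EDTA in pH 7.4 Tris were purged with N₂. Xanthine was added to reduce the enzyme, and the sealed tube was held 1 h at 25 °C (compound:enzyme 8.3 × 10³). The tube was then opened to air, xanthine added, and the 295 nm initial rate compared with controls.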

Oryctolagus cuniculus [3] = species on record: Oryctolagus cuniculus; experiment: Inhibition of rabbit liver guanase using guanine as substrate at 0.4 mM
Procedure, shortened: (§1)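 Rabbit liver guanase assay in 1.0 mL pH 7.4 0.05 M Tris-HCl with 13.3 µM guanine, started by adding enzyme. Guanine disappearance was followed at 248 nm and compared with a reaction run without inhibitor.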

[4] = Dissociation constant, pKa of the compound by titrimetric analysis; assay type: physicochemical
Oryctolagus cuniculus [5] = species on record: Oryctolagus cuniculus; experiment: Inhibition of rabbit liver guanase using 13.3 uM guanine as substrate assessed as ([I]/[S])50
Procedure, shortened: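 Rabbit liver guanase in 1.0 mL pH 7.4 0.05 M Tris-HCl with 13.3 µM guanine and varying inhibitor, started by adding enzyme. Guanine loss read at 248 nm. V0/Vi was plotted against [I], and I50 was taken where V0/Vi = 2, then expressed relative to the substrate level. Values were reproducible within ±20%.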

[6] = Noncompetitive inhibition of rabbit liver guanase using guanine as substrate by Dixon plot analysis; set-up: species or system Oryctolagus cuniculus
Procedure, shortened: (§2)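 Kinetics used rabbit liver guanase in pH 7.4 0.05 M Tris-HCl, with guanine at 20, 10, 6.4 and 4.8 µM and four inhibitor concentrations, read at 248 nm. Lineweaver–Burk (1/V vs 1/[S]) and Dixon (1/V vs [I]) plots were drawn. Ki was taken from the Dixon x-intercept ([…]).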

Oryctolagus cuniculus [7] = species on record: Oryctolagus cuniculus; experiment: Noncompetitive inhibition of rabbit liver guanase using guanine as substrate by Lineweaver-Burk plot analysis; procedure, shortened: as §2
Oryctolagus cuniculus [8] = species on record: Oryctolagus cuniculus; experiment: Inhibition of rabbit liver guanase using guanine as substrate compound treated at 46 times substrate concentration; procedure, shortened: as §1
Oryctolagus cuniculus [9] = species on record: Oryctolagus cuniculus; experiment: Inhibition of rabbit liver guanase using guanine as substrate compound treated at 32 times substrate concentration; procedure, shortened: as §1
Oryctolagus cuniculus [10] = species on record: Oryctolagus cuniculus; experiment: Inhibition of rabbit liver guanase using guanine as substrate compound treated at 28 times substrate concentration
Procedure, shortened: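 Rabbit liver guanase, diluted from a 10 mg protein/mL stock, run at pH 7.4 in 0.05 M Tris-HCl with 13.3 µM guanine as substrate. Inhibitor was added at varying amounts, at least 28 times the substrate concentration. The enzyme was added last to start the reaction. Guanine loss was followed at 248 nm, and velocities were compared with the uninhibited control.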

T1 sequence (P47989 whole entry): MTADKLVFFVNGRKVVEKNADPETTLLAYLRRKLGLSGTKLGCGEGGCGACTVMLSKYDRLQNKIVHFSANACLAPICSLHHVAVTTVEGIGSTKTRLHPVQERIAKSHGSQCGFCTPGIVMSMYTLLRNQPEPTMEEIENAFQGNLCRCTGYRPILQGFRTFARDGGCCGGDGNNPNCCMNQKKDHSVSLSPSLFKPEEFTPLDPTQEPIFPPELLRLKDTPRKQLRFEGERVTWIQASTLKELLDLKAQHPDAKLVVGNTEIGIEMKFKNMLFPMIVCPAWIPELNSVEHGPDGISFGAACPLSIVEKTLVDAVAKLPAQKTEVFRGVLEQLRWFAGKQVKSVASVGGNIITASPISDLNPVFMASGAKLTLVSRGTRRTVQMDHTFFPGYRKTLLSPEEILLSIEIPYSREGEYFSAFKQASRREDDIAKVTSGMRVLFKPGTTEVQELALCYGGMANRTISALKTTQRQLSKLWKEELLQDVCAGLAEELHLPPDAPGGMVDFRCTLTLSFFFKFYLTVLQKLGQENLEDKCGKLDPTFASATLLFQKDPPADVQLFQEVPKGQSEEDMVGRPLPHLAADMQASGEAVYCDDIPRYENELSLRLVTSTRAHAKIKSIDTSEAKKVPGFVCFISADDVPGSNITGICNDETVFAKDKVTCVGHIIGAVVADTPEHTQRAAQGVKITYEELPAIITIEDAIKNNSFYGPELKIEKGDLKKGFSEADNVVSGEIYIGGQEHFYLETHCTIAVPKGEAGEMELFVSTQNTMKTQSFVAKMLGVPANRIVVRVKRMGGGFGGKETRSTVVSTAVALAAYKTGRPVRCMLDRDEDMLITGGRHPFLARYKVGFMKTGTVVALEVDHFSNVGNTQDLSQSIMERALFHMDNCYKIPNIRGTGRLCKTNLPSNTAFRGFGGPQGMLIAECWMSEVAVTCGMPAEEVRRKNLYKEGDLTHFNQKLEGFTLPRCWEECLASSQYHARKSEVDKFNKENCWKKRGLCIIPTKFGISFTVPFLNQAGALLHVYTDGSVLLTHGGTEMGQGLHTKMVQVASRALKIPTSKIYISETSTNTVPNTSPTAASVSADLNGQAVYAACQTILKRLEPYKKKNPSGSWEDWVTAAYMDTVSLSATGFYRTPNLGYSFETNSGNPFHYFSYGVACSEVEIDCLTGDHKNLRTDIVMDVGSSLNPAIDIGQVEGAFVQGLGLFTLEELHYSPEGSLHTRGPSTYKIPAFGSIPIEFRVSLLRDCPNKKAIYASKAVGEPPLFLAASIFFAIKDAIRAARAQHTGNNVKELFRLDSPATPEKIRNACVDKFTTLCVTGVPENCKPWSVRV

inhibition (INH) [1] | inhibition (INH) [2] | pKa [4] | Structure (SMILES) | also measured
Not Active | Not Active | – | NC1=NS(=O)(=O)Nc2nc[nH]c21 | –
– | – | – | O=c1[nH]cnc2nsnc12 | inhibition (Oryctolagus cuniculus [3]): inactive
Not Active | Not Active | 6.5 | O=C1NS(=O)(=O)Nc2[nH]ncc21 | Ratio (Oryctolagus cuniculus [5]): 15; Ki [6]: 250 µM; inhibition (Oryctolagus cuniculus [7]): Active
– | – | – | NC1=NS(=O)(=O)Nc2[nH]cnc21 | inhibition (Oryctolagus cuniculus [8]): inactive
Not Active | Not Active | 3.2 | NC1=NS(=O)(=O)Nc2nsnc21 | Ratio (Oryctolagus cuniculus [5]): 11; Ki [6]: 190 µM; inhibition (Oryctolagus cuniculus [7]): Active
Not Active | Not Active | 4.1 | NC1=NS(=O)(=O)Nc2[nH]ncc21 | inhibition (Oryctolagus cuniculus [9]): inactive

Structure (SMILES) | inhibition (INH) [1] | inhibition (INH) [2] | pKa [4] | also measured
O=C1NS(=O)(=O)Nc2nc[nH]c21 | Not Active | Not Active | – | inhibition (Oryctolagus cuniculus [10]): inactive
